Source: PubChem (several laboratories)
Rows were chosen to be rich in hits. Some 1.3% of all compounds tested hit in one or more screens of this group.
GSK3 alpha inh: blockers of GSK3A enzyme activity – biochemical, luminescence, cell-free homogeneous, HTS, primary screen; Glycogen synthase kinase-3 alpha (Homo sapiens), P49840; GSK-3 alpha kinase, ADP-Glo luminescence, 60 min; inhibition, % at 10 µM; 320,000 tested, 0.1% active; AID 2650, 2010;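 active = more than half of replicates show inhibition above 20%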;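 also: GST-tagged GSK-3 alpha with peptide substrate and 25 µM ATP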
LANA-H2B inh: blockers of LANA interaction with H2A/H2B – biochemical, FP readout, HTS, primary screen | Protein LANA1 (Human herpesvirus 8 type P (isolate GK18)), Q9QR71 | 320,000 tested, 0.6% active | cell-free LANA-H2A/H2B peptide, fluorescence polarization | inhibition, % (test concentration not listed); in the data active = inhibition mostly above about 10%, no sharp cut-off; inactive = mostly below about 6.7%
Hep lipid drop: inhibitors of hepatocyte lipid droplet formation, primary screen, imaging, high-throughput imaging, BODIPY stain; AML12 mouse hepatocytes, oleate lipid droplets; inhibition, % at 6.5 µM; 240,000 tested, 0.4% active; AID 1656, 2009;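 active = lipid droplet intensity inhibited by at least 50%, with more than 500 cells counted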
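Material – AML12 mouse liver cells · Also added – oleate loading, 100 µM · Compound dosing – 6.5 µM single-point dosing · Times – overnight treatment with compound plus oleate · Measured by – fluorescence imaging, 20x objective, two fields per well · Read-out – percent inhibition of filter-corrected integrated lipid droplet intensity per well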
GSK3B inh: human GSK3beta kinase inhibitors, primary screen, biochemical, cell-free homogeneous, HTS. Glycogen synthase kinase-3 beta (Homo sapiens), P49841. GST-GSK3beta kinase, ADP-Glo luminescence, 60 min; active compounds read low. activity score (negative = inhibition), % at 10 µM. 300,000 tested, 0.038% active;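 active = more than half of replicate wells score below -50%, meaning over 50% inhibition versus plate controls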
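Assay system: GST-tagged human GSK3beta kinase, cell-free; Input: 1.6 ng GSK3beta; Medium: Tris/MgCl2 kinase buffer; Timing: 60 min enzyme reaction, room temperature; Signal: ADP-Glo luminescence quantifying ADP generated by kinase; Evaluation: score relative to plate controls; Benchmarks: DMSO neutral wells and GW8510 at 20 µM as positive.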
TAG inh: inhibitors of triacylglycerol accumulation, primary screen, cell-based, uHTS, fluorescence, H9c2. inhibition, % at 12.5 µM. H9c2 cells, Nile Red lipid (TAG) fluorescence; cells loaded with 200 µM oleic acid. 230,000 tested, 0.66% active;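 active = pattern-corrected inhibition of lipid staining of at least 50% with the nuclear-stain viability signal not falling by more than 50%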
STK33 inh: inhibitors of purified STK33 kinase, primary screen, biochemical, ADP-Glo luminescence, homogeneous, cell-free. AID 2661, 2010. MBP phosphorylation. Serine/threonine-protein kinase 33 (Homo sapiens), Q9BYT3. 320,000 tested, 0.073% active. inhibition, % at 10 µM;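 active = inhibition at or above 25%, using the most active replicate where run in duplicate; inactive = inhibition below 25%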
Lipid drop inh: hepatocyte lipid droplet accumulation inhibitors, confirmation, imaging, AML12 mouse hepatocytes, single concentration, high-content; BODIPY lipid droplet imaging; droplets induced with 100 µM oleic acid; AID 463183, 2010; inhibition, % at 5.2 µM; shares compounds with Hep lipid drop; 870 tested, 65% active;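 active = inhibition of lipid droplet metric at least 50%, with more than 300 cells in each of four replicates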
AML12 tox img: AML12 hepatocyte cytotoxicity, counter-screen for hepatic lipid droplet formation project, imaging, DAPI nuclear morphology imaging; shares compounds with Hep lipid drop; AML12 mouse hepatocytes; active compounds read high; cells fed 100 µM oleate overnight; z-score at 5 µM; 870 tested, 3% active; AID 463200, 2010; in the data active = z-score above about 6.3;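 also: compound exposure lasted overnight at 37 °C before fixation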
AML12 tox ATP: AML12 hepatocyte cytotoxicity, confirmation, cytotoxicity control for hepatic lipid droplet formation project, cell-based, single concentration; shares compounds with Hep lipid drop; AML12 mouse hepatocyte viability, ATP luminescence; cells loaded with 100 µM oleic acid; cytotoxicity, % at 50 µM; 530 tested, under 10 active; AID 463219, 2010;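 active = cytotoxicity above 50% in each of four replicates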;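 also: compound exposure lasted overnight at 37 °C before the ATP read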
Of the large screens only hits and unclear results are named; the others gave an inactive call (follow-up assays come after a bar, where shown).

O=C(Cc1ccccc1)Nn1c(-c2ccccc2)nc2ccccc2c1=O	Hep lipid drop 57 (no result: TAG inh) | Lipid drop inh 64 | AML12 tox img inactive | AML12 tox ATP inactive
CC(C)NC(=O)COC(=O)c1cc(F)c(F)cc1Cl	none
CC(=O)Nc1cc(NC(C)=O)cc(C(=O)OCC(=O)N(c2ccccc2)C2CCS(=O)(=O)C2)c1 (centres undefined)	none (no result: Hep lipid drop, GSK3B inh)
COc1ccc(/C=C/C(=O)NCC2COc3ccccc3O2)c(OC)c1 (centres undefined)	Hep lipid drop 65 | Lipid drop inh 84 | AML12 tox img inactive | AML12 tox ATP inactive
Cc1cc(O)c(C)c(O)c1/C=N/NC(=O)c1cccnc1	Hep lipid drop 59 (no result: TAG inh) | Lipid drop inh inactive | AML12 tox img inactive
Cc1ccc(N(CC(=O)N2CCc3ccccc32)C2=NC(=O)CS2)cc1	none (no result: Hep lipid drop)
COc1ccc(-c2noc(CCC(=O)NC3CCCCCC3)n2)cc1OC	none (no result: GSK3 alpha inh, LANA-H2B inh, Hep lipid drop, GSK3B inh, STK33 inh)
c1ccc(C2(Cn3ccc4ccccc43)OCCO2)cc1	none
O=Cc1cccnc1SCc1ccccc1	none (no result: Hep lipid drop)
Nc1c(SCCC(=O)O)ccc2c1C(=O)c1ccccc1C2=O	none (no result: TAG inh)
O=C(CSCC(=O)N1CCCCC1)Nc1nc(-c2ccccc2)c(-c2ccccc2)s1	Hep lipid drop 89 (no result: GSK3B inh) | Lipid drop inh 104 | AML12 tox img inactive | AML12 tox ATP inactive
CCOC(=O)c1sc(NC(=O)C2CC(=O)N(c3ccccc3C)C2)nc1C (centres undefined)	none (no result: TAG inh)
N#C/C(=C(\O)Cc1ccccc1)c1nc2ccccc2[nH]1	none
CC(O)c1nc2ccccc2n1CC(=O)Nc1ccc(F)cc1Cl (centres undefined)	none
Cc1oc2ccc(OCc3ccc(F)cc3Cl)cc2c1C(=O)O	Hep lipid drop 57 | Lipid drop inh inactive | AML12 tox img inactive
O=c1[nH]c(=O)n(Cc2ccccc2)c2nc(-c3ccc(Oc4ccc(F)cc4)c([N+](=O)[O-])c3)n(CCO)c12	Hep lipid drop 64 (no result: TAG inh) | Lipid drop inh 71 | AML12 tox img inactive | AML12 tox ATP inactive
Cn1nc(C(F)(F)F)c(-c2cccc(C(F)(F)F)c2)c1NC(=O)Nc1ccc(F)cc1	Hep lipid drop 69 | Lipid drop inh 90 | AML12 tox img inactive | AML12 tox ATP inactive
CCC(C)(C)NC(=O)C(c1ccc(C)cc1)N(CC1CCCO1)C(=O)CCC(=O)Nc1ccccn1 (centres undefined)	Hep lipid drop 61 (no result: GSK3B inh, TAG inh) | Lipid drop inh inactive | AML12 tox img inactive
COc1ccc(-n2c(=O)c3c4c(sc3n(CC(=O)Nc3cc(C)[nH]n3)c2=O)CCC4)c(OC)c1	Hep lipid drop 51 | Lipid drop inh inactive | AML12 tox img inactive
COc1ccc(Cl)cc1S(=O)(=O)N1CCC(C(=O)NCC2CCCO2)CC1 (centres undefined)	none
Cc1ccc(C(=O)C(C)N(C(=O)c2ccc(Cl)cc2Cl)N2C(=O)CCCC2=O)cc1 (centres undefined)	none
CN(C)c1ccc(NC2=C([N+](=O)[O-])CS(=O)(=O)C2)cc1	Hep lipid drop 84 (no result: TAG inh) | Lipid drop inh inactive | AML12 tox img inactive
COc1cccc(N2CCN(CC(=O)Nc3nnc(-c4ccccc4)s3)CC2)c1	Hep lipid drop 59 | Lipid drop inh 95 | AML12 tox img inactive | AML12 tox ATP inactive
